Experimental data collected from several papers.
Protocols differ between the studies behind these lines.
Target: Insulin receptor (INSR, Homo sapiens, UniProt P06213)

N#Cc1ccc(NC(=O)Nc2ccccc2)cc1
remaining binding (cell-free assay; competition with immobilised ligand; 25 µM): 89%

COc1ccc2oc(-c3ccc4nc(N)oc4c3)c/c(=N\c3ccccc3NC(=O)CCN)c2c1
remaining binding (binding; 1 µM): 85%

C1=C/COCc2cc(ccc2OCCN2CCCC2)Nc2nccc(n2)-c2cccc(c2)COC/1
remaining binding (binding; 0.1 µM): 83%

C=CC(=O)N1CCC([C@@H]2CCNc3c(C(N)=O)c(-c4ccc(Oc5ccccc5)cc4)nn32)CC1
inhibition (cell-free assay; 1 µM): 0%

COc1ccc2[nH]c3c4[nH]c5ccc(OC)cc5c4c4c(c3c2c1)C(=O)NC4=O
remaining binding (binding; 1 µM): 66%

CC#CC(=O)N1CCC[C@H]1c1nc(-c2ccc(C(=O)Nc3ccccn3)cc2)c2c(N)nccn12
inhibition (enzyme activity; inhibitor; 1 µM): 0%

C[C@H]1CC[C@H](n2c3cnccc3c3cnc(Nc4ccc5c(n4)CCN(C(=O)CO)C5)nc32)CC1
remaining binding (binding; 1 µM): 96%

CCCCC(=O)Nc1ccc(-c2ccc3ncn(CCC)c(=O)c3c2)cn1
remaining binding (binding; competition with immobilised ligand; 0.5 µM): 100%
